From ChEMBL document CHEMBL2176871, “Development of ligands at γ-aminobutyrric acid type A (GABAA) receptor subtype as new agents for pain relief” (Bioorg Med Chem, 2011)
Calls of active or inactive are those of the source.

Experiments:
[1] = species on record: Bos taurus; test: Displacement of [3H]Ro151788 from GABA(A)/BzR in bovine cerebral cortex membrane at 10 uM; format: cell membranes
Summary of the method: (§1)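 Bovine cerebral cortex membranes in 50 mM Tris-citrate pH 7.4; [3H]flumazenil displacement. Compounds first tested at a fixed 10 µM; Ki determined only when inhibition exceeded 80%, using at least six concentrations. Five experiments run in triplicate; IC50 obtained by iterative curve fitting and converted to Ki with the Cheng–Prusoff equation.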

[2] = Displacement of [3H]Ro151788 from GABA(A)/BzR in bovine cerebral cortex membrane; format: cell membranes, Bos taurus; summary of the method: as §1
[3] = test system: Rattus norvegicus; test: Antinociceptive activity in Sprague-Dawley rat mononeuropathy pain model assessed as increase in injured paw pressure at 30 mg/kg, po after 45 mins by paw pressure test relative to non-treated control; format: functional
Summary of the method: (§2)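 Chronic constriction injury: loose ligatures placed on the common sciatic nerve under chloral hydrate; contralateral sham dissection. Tested 14 days after surgery. Paw pressure applied at 32 g/s; threshold taken as the force causing the first struggle; cut-off 250 g; pretest outliers (<40 g or >75 g) excluded. Oral dosing in 10 ml/kg; read at 15, 30 and 45 min; compared with a CMC-treated group.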

[4] = test system: Rattus norvegicus; test: Antinociceptive activity in Sprague-Dawley rat mononeuropathy pain model assessed as increase in injured paw pressure at 30 mg/kg, po after 30 mins by paw pressure test relative to non-treated control; format: functional; summary of the method: as §2
[5] = test system: Rattus norvegicus; test: Antinociceptive activity in Sprague-Dawley rat mononeuropathy pain model assessed as increase in injured paw pressure at 30 mg/kg, po after 15 mins by paw pressure test relative to non-treated control; format: functional; summary of the method: as §2
[6] = test system: Rattus norvegicus; test: Toxicity in Sprague-Dawley rat mononeuropathy pain model assessed as effect on contralateral paw pressure at 30 mg/kg, po after 45 mins by paw pressure test; format: organism-based; set-up: dose 30 mg/kg, route oral; conditions: in vivo, 0.75 h
Summary of the method: (§3)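 Same sciatic-ligation rat model, 14 days after surgery. Threshold measured on the non-operated contralateral hind paw by analgesimeter at 32 g/s; first-struggle endpoint; 250 g cut-off; pretest rats outside 40–75 g rejected. Compound given po in 10 ml/kg; readings at 15, 30 and 45 min.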

[7] = test system: Rattus norvegicus; test: Toxicity in Sprague-Dawley rat mononeuropathy pain model assessed as effect on contralateral paw pressure at 30 mg/kg, po after 30 mins by paw pressure test; format: organism-based; set-up: dose 30 mg/kg, route oral; conditions: in vivo, 0.5 h; summary of the method: as §3
[8] = test system: Rattus norvegicus; test: Toxicity in Sprague-Dawley rat mononeuropathy pain model assessed as effect on contralateral paw pressure at 30 mg/kg, po after 15 mins by paw pressure test; format: organism-based; set-up: dose 30 mg/kg, route oral; conditions: in vivo, 0.25 h; summary of the method: as §3
[9] = test system: Mus musculus; test: Anxiolytic activity in ip dosed Swiss albino mouse pain model after 30 mins by light/dark box test; format: functional, organism-based
Summary of the method: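 Male Swiss albino mice were tested in a light/dark box 30 min after dosing. Read-outs were transfers between compartments and time spent in the illuminated side. Dose volume was 10 ml/kg. Results are means ± SEM of 8 mice.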

[10] = test system: Mus musculus; test: Anxiolytic activity in ip dosed Swiss albino mouse pain model after 30 mins by light/dark box test in presence of flumazenil; format: functional, organism-based
Summary of the method: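 Light/dark box test in male Swiss albino mice, with drug given 30 min before testing and flumazenil 100 mg/kg i.p. co-administered before the test. Read-outs were transfers between compartments and time in the lit side. Results are means ± SEM of 8 mice.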

[11] = test system: Mus musculus; test: Antihyperalgesic activity against streptozotocin-induced hyperalgesia in Swiss albino mouse […] assessed as licking latency time at 30 mg/kg, po after 60 mins by hot plate test (reference value: 9.3 +/- 0.7 secs); format: functional
[12] = test system: Mus musculus; test: Antihyperalgesic activity Swiss albino mouse […] assessed as licking latency time at 30 mg/kg, po after 60 mins by hot plate test (reference value: 16.9 +/- 0.8 secs); format: functional
Summary of the method: (§4)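 Hot plate at 52.5 ± 0.1 °C in non-diabetic male Swiss mice. Latency to licking of fore or hind paws was timed before dosing and every 15 min up to 60 min after oral dosing. Mice with pretest latencies below 12 s or above 18 s were excluded. Cut-off was 45 s.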

[13] = test system: Mus musculus; test: Antihyperalgesic activity against streptozotocin-induced hyperalgesia in Swiss albino mouse […] assessed as licking latency time at 30 mg/kg, po after 45 mins by hot plate test (reference value: 9.3 +/- 0.7 secs); format: functional
[14] = test system: Mus musculus; test: Antihyperalgesic activity Swiss albino mouse […] assessed as licking latency time at 30 mg/kg, po after 45 mins by hot plate test (reference value: 16.9 +/- 0.8 secs); format: functional; summary of the method: as §4
[15] = test system: Mus musculus; test: Antihyperalgesic activity against streptozotocin-induced hyperalgesia in Swiss albino mouse […] assessed as licking latency time at 30 mg/kg, po after 30 mins by hot plate test (reference value: 9.3 +/- 0.7 secs); format: functional
[16] = test system: Mus musculus; test: Antihyperalgesic activity Swiss albino mouse […] assessed as licking latency time at 30 mg/kg, po after 30 mins by hot plate test (reference value: 16.9 +/- 0.8 secs); format: functional; summary of the method: as §4
[17] = test system: Mus musculus; test: Antihyperalgesic activity against streptozotocin-induced hyperalgesia in Swiss albino mouse […] assessed as licking latency time at 30 mg/kg, po after 15 mins by hot plate test (reference value: 9.3 +/- 0.7 secs); format: functional
[18] = test system: Mus musculus; test: Antihyperalgesic activity Swiss albino mouse […] assessed as licking latency time at 30 mg/kg, po after 15 mins by hot plate test (reference value: 16.9 +/- 0.8 secs); format: functional; summary of the method: as §4
[19] = test system: Mus musculus; test: Anxiolytic-like activity in Swiss albino mouse at 30 mg/kg, po after 30 mins by light/dark box test; format: functional, organism-based; set-up: dose 30 mg/kg
Summary of the method: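 Male Swiss mice tested in a two-compartment light/dark box. Transfers between compartments and time spent in the lit side recorded. Compound given po 30 min before testing, in 10 ml/kg; flumazenil given i.p. for antagonism; 8 mice per group.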

[20] = test system: Mus musculus; test: Analgesic activity in Swiss albino mouse abdominal constriction model assessed as decrease in number of acetic acid-induced writhing at 30 to 60 mg/kg, po after 30 mins; format: functional, organism-based; conditions: Abdomen
Summary of the method: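 Male Swiss albino mice (23–30 g). Compounds given po in 1% CMC vehicle 30 min before the test. Acetic acid 0.6% injected i.p. at 10 ml/kg. Stretching movements were counted for 10 min, starting 5 min after the acetic acid injection. 8–15 mice per group.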

[21] = test system: Mus musculus; test: Anticonvulsant activity in Swiss albino mouse […] assessed as protection against intraperitoneally administered pentylenetetrazol-induced seizures at 30 mg/kg, po after 30 mins; format: functional
Summary of the method: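 Male Swiss albino mice. Compounds given po and PTZ 90 mg/kg injected 30 min later; PTZ was dissolved in 0.9% NaCl saline. Clonic generalized convulsions were recorded over 30 min. Each value is the mean of 10 mice. The methods give the PTZ route as s.c. and the table footnote gives it as ip.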

[22] = test system: Rattus norvegicus; test: Antinociceptive activity in Sprague-Dawley rat mononeuropathy pain model assessed as increase in injured paw pressure at 10 mg/kg, po after 45 mins by paw pressure test relative to non-treated control; format: functional; summary of the method: as §2
[23] = test system: Rattus norvegicus; test: Antinociceptive activity in Sprague-Dawley rat mononeuropathy pain model assessed as increase in injured paw pressure at 10 mg/kg, po after 30 mins by paw pressure test relative to non-treated control; format: functional; summary of the method: as §2
[24] = test system: Rattus norvegicus; test: Antinociceptive activity in Sprague-Dawley rat mononeuropathy pain model assessed as increase in injured paw pressure at 10 mg/kg, po after 15 mins by paw pressure test relative to non-treated control; format: functional; summary of the method: as §2
[25] = test system: Rattus norvegicus; test: Toxicity in Sprague-Dawley rat mononeuropathy pain model assessed as effect on contralateral paw pressure at 10 mg/kg, po after 45 mins by paw pressure test; format: organism-based; set-up: dose 10 mg/kg, route oral; conditions: in vivo, 0.75 h; summary of the method: as §3
[26] = test system: Rattus norvegicus; test: Toxicity in Sprague-Dawley rat mononeuropathy pain model assessed as effect on contralateral paw pressure at 10 mg/kg, po after 30 mins by paw pressure test; format: organism-based; set-up: dose 10 mg/kg, route oral; conditions: in vivo, 0.5 h; summary of the method: as §3
[27] = test system: Rattus norvegicus; test: Toxicity in Sprague-Dawley rat mononeuropathy pain model assessed as effect on contralateral paw pressure at 10 mg/kg, po after 15 mins by paw pressure test; format: organism-based; set-up: dose 10 mg/kg, route oral; conditions: in vivo, 0.25 h; summary of the method: as §3

COc1ccccc1CNc1ccc2c(c1)n1ncc(I)c1n[n+]2[O-]
inhibition [1]: > 80%
Ki [2]: 0.138 nM

Cc1cnn2c1n[n+]([O-])c1ccc(Cl)cc12
inhibition [1]: > 80%
Ki [2]: 400 nM

O=C(c1cccs1)c1cnn2c1n[n+]([O-])c1ccc(Oc3ccccc3)cc12
Activity [3]: 43.2 g
Activity [4]: 38.4 g
Activity [5]: 37.7 g
Activity [6]: 61.2 g
Activity [7]: 57.8 g
Activity [8]: 60.6 g

Ic1cnn2c1nnc1ccc(NCc3ccccc3)cc12
inhibition [1]: > 80%
Ki [2]: 0.71 nM

[O-][n+]1nc2c(I)cnn2c2cc(Cl)ccc21
Ki [2]: 22.8 nM

CN1C(=O)CN=C(c2ccccc2)c2cc(Cl)ccc21
Activity [9]: Active
Activity [10]: inactive

Cc1cnn2c1n[n+]([O-])c1ccc(OCC(C)c3ccccc3)cc12 (racemic)
inhibition [1]: > 80%
Ki [2]: 361 nM

[O-][n+]1nc2c(I)cnn2c2cc(NCc3ccc(Cl)cc3)ccc21
inhibition [1]: > 80%
Ki [2]: 2.44 nM

CC(COc1ccc2c(c1)n1ncc(I)c1n[n+]2[O-])c1ccccc1 (racemic)
inhibition [1]: > 80%
Time [11]: 18.1 s
Time [12]: 18.2 s
Time [13]: 17.8 s
Time [14]: 17.7 s
Time [15]: 17.5 s
Time [16]: 16.8 s
Time [17]: 16.4 s
Time [18]: 17.2 s
Activity [19]: Active
Activity [20]: inactive
Activity [21]: 0%
Activity [3]: 39 g
Activity [4]: 40.8 g
Activity [5]: 43.4 g
Activity [22]: 37.2 g
Activity [23]: 43.5 g
Activity [24]: 42.5 g
Activity [6]: 59.2 g
Activity [7]: 61.7 g
Activity [8]: 58.8 g
Activity [25]: 57.9 g
Activity [26]: 63.5 g
Activity [27]: 59.8 g
